Assay results as given in ChEMBL document CHEMBL2375304, “Synthesis and anticancer activity of novel 2-pyridyl hexahyrocyclooctathieno[2,3-d]pyrimidine derivatives” (2013).

Key:
Format in all cases: functional
MCF7 = assay: Growth inhibition of human MCF7 cells after 48 hrs by Sulforhodamine B assay; conditions: MCF7, 48 h
In short: (§1)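 Five-concentration SRB assay using 10-fold or ½-log serial dilutions from a DMSO stock. Exposure is 48 h at 37 °C in 5% CO2 after 24 h preincubation. TCA fixation is followed by SRB staining and a reading at 515 nm. Percentage growth is computed from time-zero, control and treated absorbances. GI50 is the concentration where [(Ti−Tz)/(C−Tz)]×100 = 50, read from the plot against log concentration.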

MDA-MB-231 = assay: Growth inhibition of human MDA-MB-231 cells after 48 hrs by Sulforhodamine B assay; conditions: MDA-MB-231, 48 h; in short: as §1
DU-145 = assay: Growth inhibition of human DU145 cells after 48 hrs by Sulforhodamine B assay; conditions: DU-145, 48 h; in short: as §1
SN12C = assay: Growth inhibition of human SN12C cells after 48 hrs by Sulforhodamine B assay
In short: (§2)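 Cells were preincubated 24 h at 37 °C, 5% CO2, and a time-zero plate was TCA-fixed. Five concentrations were made by serial dilution from a DMSO stock (400-fold the top concentration) and incubated 48 h. Adherent cells were fixed with 10% final TCA and suspension cells with 16%. Plates were stained with 0.4% SRB and read at 515 nm. GI50 is the concentration giving 50% reduction in net protein increase versus control.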

TK-10 = assay: Growth inhibition of human TK10 cells after 48 hrs by Sulforhodamine B assay; conditions: TK-10, 48 h
In short: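 Five-concentration stage in the […]-cell-line panel, using 10-fold or ½-log serial dilutions made from a DMSO stock (400-fold). Cells were preincubated 24 h at 37 °C, then drug-exposed 48 h. A time-zero plate was fixed with TCA at dosing, adherent cells were fixed with cold TCA (10% final), and protein was stained with SRB, absorbance 515 nm. GI50 was where [(Ti−Tz)/(C−Tz)]×100 = 50, from the percent growth vs log concentration plot, expressed as log10 GI50.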

RXF 393 = assay: Growth inhibition of human RXF393 cells after 48 hrs by Sulforhodamine B assay; conditions: RXF 393, 48 h; in short: as §2
OVCAR-8 = assay: Growth inhibition of human OVCAR8 cells after 48 hrs by Sulforhodamine B assay; conditions: OVCAR-8, 48 h; in short: as §2
IGROV-1 = assay: Growth inhibition of human IGROV1 cells after 48 hrs by Sulforhodamine B assay; conditions: IGROV-1, 48 h; in short: as §1
SK-MEL-2 = assay: Growth inhibition of human SK-MEL-2 cells after 48 hrs by Sulforhodamine B assay; conditions: SK-MEL-2, 48 h; in short: as §2
M14 = assay: Growth inhibition of human M14 cells after 48 hrs by Sulforhodamine B assay; conditions: M14, 48 h; in short: as §1
SF-539 = assay: Growth inhibition of human SF539 cells after 48 hrs by Sulforhodamine B assay; conditions: SF-539, 48 h; in short: as §2
SF-268 = assay: Growth inhibition of human SF268 cells after 48 hrs by Sulforhodamine B assay; conditions: SF-268, 48 h; in short: as §2
KM12 = assay: Growth inhibition of human KM12 cells after 48 hrs by Sulforhodamine B assay; conditions: KM12, 48 h; in short: as §1
HCT-15 = assay: Growth inhibition of human HCT15 cells after 48 hrs by Sulforhodamine B assay; conditions: HCT-15, 48 h; in short: as §1
NCI-H226 = assay: Growth inhibition of human NCI-H226 cells after 48 hrs by Sulforhodamine B assay; conditions: NCI-H226, 48 h; in short: as §2

Measured: GI50

O=c1[nH]c(-c2ccncc2)nc2sc3c(c12)CCCCCC3
> 100 µM: MCF7 | MDA-MB-231 | DU-145 | SN12C | TK-10 | RXF 393 | OVCAR-8 | IGROV-1 | SK-MEL-2 | M14 | SF-539 | SF-268 | KM12 | HCT-15 | NCI-H226
